ChEMBL document CHEMBL4689842, “EUbOPEN Chemogenomics Library wave 1” (2021)

Tested on: Fibroblast
Assay: Multiplex assay against human fibroblast
Type: toxicity, cell-based
Method in brief: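 Live cells were stained at seeding with Hoechst33342, BioTracker Green Microtubule Cytoskeleton Dye, MitoTracker Red and Annexin V Alexa Fluor 680, then imaged on a CQ1 microscope at 37°C and 5% CO2 after compound addition. CellPathfinder machine-learning gating split cells into Hoechst high-intensity objects or normal cells. Normal cells were split into healthy, pyknosed or fragmented nuclei, and pyknosed cells into mitotic or apoptotic. Tubulin, mitochondrial-mass and membrane-permeability phenotypes are per cents of healthy-nucleus cells.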

[1] = 12 h, 1 µM, compound concentration 1 uM, replicate 1
[2] = 12 h, 1 µM, compound concentration 1 uM, replicate 2
[3] = 12 h, 10 µM, compound concentration 10 uM, replicate 1
[4] = 12 h, 10 µM, compound concentration 10 uM, replicate 2
[5] = 24 h, 1 µM, compound concentration 1 uM, replicate 1
[6] = 24 h, 1 µM, compound concentration 1 uM, replicate 2
[7] = 24 h, 10 µM, compound concentration 10 uM, replicate 1
[8] = 24 h, 10 µM, compound concentration 10 uM, replicate 2

With `CCOC(=O)CCNc1cc(N2CCc3ccccc3CC2)nc(-c2ccccn2)n1` the “Population Apoptotic (%)” value [1] was 89%, the “Population Fragmented Nuclei (%)” value [1] was 22% and the “Population Healthy Nuclei (%)” value [1] was 60%. The “Population Hoechst High Intensity Objects (%)” value [1] was 16%, the “Population Membrane Permeable-Phenotype (%)” value [1] was 8% and the “Population Mitochondria Different-Phenotype (%)” value [1] was 4%. For the same compound, the “Population Mitotic Cells (%)” value [1] was 10%, the “Population Normal (%)” value [1] was 83% and the “Population Pyknosed Nuclei (%)” value [1] was 16%. For the same compound, the “Population Tubulin-Different-Phenotype (%)” value [1] was 5%, the “Total Cell Count” value [1] was 214 and the “Population Apoptotic (%)” value [2] was 100%. For the same compound, the “Population Fragmented Nuclei (%)” value [2] was 47%, the “Population Healthy Nuclei (%)” value [2] was 42% and the “Population Hoechst High Intensity Objects (%)” value [2] was 33%. For the same compound, the “Population Membrane Permeable-Phenotype (%)” value [2] was 0%, the “Population Mitochondria Different-Phenotype (%)” value [2] was 11% and the “Population Mitotic Cells (%)” value [2] was 0%. The “Population Normal (%)” value [2] was 66%, the “Population Pyknosed Nuclei (%)” value [2] was 9% and the “Population Tubulin-Different-Phenotype (%)” value [2] was 11%. The “Total Cell Count” value [2] was 63, the “Population Apoptotic (%)” value [3] was 68% and the “Population Fragmented Nuclei (%)” value [3] was 29%. For the same compound, the “Population Healthy Nuclei (%)” value [3] was 50%, the “Population Hoechst High Intensity Objects (%)” value [3] was 17% and the “Population Membrane Permeable-Phenotype (%)” value [3] was 10%. For the same compound, the “Population Mitotic Cells (%)” value [3] was 31%, the “Population Normal (%)” value [3] was 82% and the “Population Pyknosed Nuclei (%)” value [3] was 20%. For the same compound, the “Population Tubulin-Different-Phenotype (%)” value [3] was 13%, the “Total Cell Count” value [3] was 175 and the “Population Apoptotic (%)” value [4] was 66%. For the same compound, the “Population Fragmented Nuclei (%)” value [4] was 57%, the “Population Healthy Nuclei (%)” value [4] was 35% and the “Population Hoechst High Intensity Objects (%)” value [4] was 40%. For the same compound, the “Population Membrane Permeable-Phenotype (%)” value [4] was 33%, the “Population Mitochondria Different-Phenotype (%)” value [4] was 6% and the “Population Mitotic Cells (%)” value [4] was 33%. The “Population Normal (%)” value [4] was 60%, the “Population Pyknosed Nuclei (%)” value [4] was 7% and the “Population Tubulin-Different-Phenotype (%)” value [4] was 73%. For the same compound, the “Total Cell Count” value [4] was 70, the “Population Apoptotic (%)” value [5] was 76% and the “Population Fragmented Nuclei (%)” value [5] was 23%. For the same compound, the “Population Healthy Nuclei (%)” value [5] was 63%, the “Population Hoechst High Intensity Objects (%)” value [5] was 12% and the “Population Membrane Permeable-Phenotype (%)” value [5] was 11%. For the same compound, the “Population Mitochondria Different-Phenotype (%)” value [5] was 1%, the “Population Mitotic Cells (%)” value [5] was 23% and the “Population Normal (%)” value [5] was 87%. For the same compound, the “Population Pyknosed Nuclei (%)” value [5] was 13%, the “Population Tubulin-Different-Phenotype (%)” value [5] was 1% and the “Total Cell Count” value [5] was 225. For the same compound, the “Population Apoptotic (%)” value [6] was 100%, the “Population Fragmented Nuclei (%)” value [6] was 60% and the “Population Healthy Nuclei (%)” value [6] was 34%. For the same compound, the “Population Hoechst High Intensity Objects (%)” value [6] was 26%, the “Population Membrane Permeable-Phenotype (%)” value [6] was 0% and the “Population Mitochondria Different-Phenotype (%)” value [6] was 14%. For the same compound, the “Population Mitotic Cells (%)” value [6] was 0%, the “Population Normal (%)” value [6] was 73% and the “Population Pyknosed Nuclei (%)” value [6] was 4%. For the same compound, the “Population Tubulin-Different-Phenotype (%)” value [6] was 14%, the “Total Cell Count” value [6] was 56 and the “Population Apoptotic (%)” value [7] was 82%. The “Population Fragmented Nuclei (%)” value [7] was 34%, the “Population Healthy Nuclei (%)” value [7] was 50% and the “Population Hoechst High Intensity Objects (%)” value [7] was 15%. The “Population Membrane Permeable-Phenotype (%)” value [7] was 6%, the “Population Mitochondria Different-Phenotype (%)” value [7] was 6% and the “Population Mitotic Cells (%)” value [7] was 17%. The “Population Normal (%)” value [7] was 84%, the “Population Pyknosed Nuclei (%)” value [7] was 15% and the “Population Tubulin-Different-Phenotype (%)” value [7] was 7%. The “Total Cell Count” value [7] was 180, the “Population Apoptotic (%)” value [8] was 100% and the “Population Fragmented Nuclei (%)” value [8] was 53%. For the same compound, the “Population Healthy Nuclei (%)” value [8] was 41%, the “Population Hoechst High Intensity Objects (%)” value [8] was 33% and the “Population Membrane Permeable-Phenotype (%)” value [8] was 11%. For the same compound, the “Population Mitochondria Different-Phenotype (%)” value [8] was 11%, the “Population Mitotic Cells (%)” value [8] was 0% and the “Population Normal (%)” value [8] was 66%. The “Population Pyknosed Nuclei (%)” value [8] was 4%, the “Population Tubulin-Different-Phenotype (%)” value [8] was 41% and the “Total Cell Count” value [8] was 62.
